Experimental findings from ChEMBL document CHEMBL3526048, “In vitro metabolism of rivoglitazone, a novel peroxisome proliferator-activated receptor γ agonist, in rat, monkey, and human liver microsomes and freshly isolated hepatocytes” (Drug Metab Dispos, 2011) are described below.

Data set [1] deals with T1, Cytochrome P450 3A5 (Homo sapiens, UniProt P20815). Nature of the data set: Activity of human CYP3A5 expressed in microsomes isolated from baculovirus infected insect cell assessed as enzyme-mediated 3-(4-((6-methoxy-1-methyl-1H-benzo[d]imidazol-2-yl)methoxy)phenyl)-2-(methylsulfonyl)propanamide formation at 20 uM after 2 hrs by radio-HPLC/LC-MS/MS analysis in presence of NADPH-generating system/SAM. It counts as ADME. A digest of the protocol:
(§1)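 cDNA-expressed human CYP3A5 in baculovirus-insect-cell microsomes (1 mg/ml protein) was incubated with [¹⁴C]rivoglitazone (20 μM) in 50 mM potassium phosphate (pH 7.4) or 100 mM Tris-HCl (pH 7.5). NADPH-generating system: 2 mM NADP⁺, 20 mM glucose 6-phosphate, 2 units/ml G6PDH, 10 mM MgCl₂. Incubation ran 2 h at 37°C with shaking; insect-cell control supersomes served as control. Acetonitrile stop, supernatant concentrated, then radio-HPLC, LC-MS and LC-MS/MS.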

Data set [2] is described as follows: Drug metabolism in cynomolgus monkey liver microsomes assessed as formation of 2-mercapto-3-(4-((6-methoxy-1-methyl-1H-benzo[d]imidazol-2-yl)methoxy)phenyl)propanoic acid at 20 uM after 2 to 4 hrs by radio-HPLC/LC-MS/MS analysis in presence of UDPGA, UDPGA/SAM and NADPH-generating system. It counts as ADME, Macaca fascicularis. In general terms: Liver microsomes are a subcellular fraction often used to study metabolism.

For a further data set, the target named is T2, Cytochrome P450 1A2 (Homo sapiens, UniProt P05177).
T2 sequence (P05177 whole entry): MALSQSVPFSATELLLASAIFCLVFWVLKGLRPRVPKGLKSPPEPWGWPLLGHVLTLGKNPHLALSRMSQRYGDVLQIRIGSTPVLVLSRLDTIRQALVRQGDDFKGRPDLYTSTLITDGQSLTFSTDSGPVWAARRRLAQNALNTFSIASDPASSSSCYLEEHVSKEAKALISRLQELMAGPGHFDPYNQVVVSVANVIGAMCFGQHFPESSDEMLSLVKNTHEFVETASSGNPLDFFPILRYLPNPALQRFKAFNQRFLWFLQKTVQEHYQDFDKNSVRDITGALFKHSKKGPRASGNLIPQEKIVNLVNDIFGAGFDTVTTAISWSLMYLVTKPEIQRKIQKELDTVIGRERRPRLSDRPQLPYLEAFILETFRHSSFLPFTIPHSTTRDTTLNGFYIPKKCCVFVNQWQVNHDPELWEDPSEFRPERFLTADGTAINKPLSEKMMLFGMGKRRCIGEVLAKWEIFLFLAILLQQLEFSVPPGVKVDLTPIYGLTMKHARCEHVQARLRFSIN
Nature of the data set: Activity of human CYP1A2 expressed in microsomes isolated from baculovirus infected insect cell assessed as enzyme-mediated 5-hydroxy-5-(4-((6-methoxy-1-methyl-1H-benzo[d]imidazol-2-yl)methoxy)benzyl)thiazolidine-2,4-dione formation at 20 uM after 2 hrs by radio-HPLC/LC-MS/MS analysis in presence of NADPH-generating system and NADPH-generating system/SAM. It counts as ADME. A digest of the protocol:
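Baculovirus/insect-cell microsomes expressing single human CYPs, 1 mg/ml protein, with 50 mM potassium phosphate (pH 7.4) or 100 mM Tris-HCl (pH 7.5). NADPH-generating system: 2 mM NADP⁺, 20 mM glucose 6-phosphate, 2 units/ml G6PDH, 10 mM MgCl₂. [¹⁴C]rivoglitazone at 20 μM, 2 h at 37°C with shaking. Control used insect-cell control supersomes. Stopped with acetonitrile; supernatant concentrated under nitrogen; metabolites analysed by radio-HPLC, LC-MS and LC-MS/MS.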

The target of data set [3] is T3, UDP-glucuronosyltransferase 2B17 (Homo sapiens, UniProt O75795).
T3 sequence (O75795 whole entry): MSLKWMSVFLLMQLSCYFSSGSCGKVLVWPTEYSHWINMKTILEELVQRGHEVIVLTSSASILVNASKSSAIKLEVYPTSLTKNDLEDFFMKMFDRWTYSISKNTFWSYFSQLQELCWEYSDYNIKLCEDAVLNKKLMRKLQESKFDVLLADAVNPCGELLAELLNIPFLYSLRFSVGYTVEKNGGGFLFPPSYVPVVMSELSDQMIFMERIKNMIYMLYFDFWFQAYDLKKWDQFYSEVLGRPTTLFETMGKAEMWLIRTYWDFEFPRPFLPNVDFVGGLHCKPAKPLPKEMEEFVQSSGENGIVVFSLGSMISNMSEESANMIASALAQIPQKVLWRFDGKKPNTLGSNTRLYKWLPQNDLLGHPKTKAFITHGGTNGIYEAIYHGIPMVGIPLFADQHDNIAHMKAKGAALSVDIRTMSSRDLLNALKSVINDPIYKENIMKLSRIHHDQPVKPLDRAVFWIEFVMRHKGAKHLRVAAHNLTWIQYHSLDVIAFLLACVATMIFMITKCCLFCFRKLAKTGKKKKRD
In words: Activity of human UGT2B17 expressed in microsomes isolated from baculovirus infected insect cell assessed as enzyme-mediated 2-mercapto-3-(4-((6-methoxy-1-methyl-1H-benzo[d]imidazol-2-yl)methoxy)phenyl)propanoic acid formation at 20 uM after 4 hrs by radio-HPLC/LC-MS/MS analysis in presence of UDPGA. It counts as ADME.

Data set [4] in a line: Drug metabolism in human hepatocytes assessed as formation of 3-(4-((6-methoxy-1-methyl-1H-benzo[d]imidazol-2-yl)methoxy)phenyl)-2-(methylsulfonyl)propanamide at 30 uM after 3 hrs by radio-HPLC/LC-MS/MS analysis in presence of NADPH-generating system/SAM. It counts as ADME, cell-based, Hepatocyte.
The target in another data set is Cytochrome P450 2D6 (Homo sapiens, UniProt P10635). Nature of the data set: Activity of human CYP2D6 expressed in microsomes isolated from baculovirus infected insect cell assessed as enzyme-mediated 2-mercapto-3-(4-((6-methoxy-1-methyl-1H-benzo[d]imidazol-2-yl)methoxy)phenyl)propanamide formation at 20 uM after 2 hrs by radio-HPLC/LC-MS/MS analysis in presence of NADPH-generating system and NADPH-generating system/SAM. The class given is ADME.
Cytochrome P450 2D6, sequence (P10635 whole entry): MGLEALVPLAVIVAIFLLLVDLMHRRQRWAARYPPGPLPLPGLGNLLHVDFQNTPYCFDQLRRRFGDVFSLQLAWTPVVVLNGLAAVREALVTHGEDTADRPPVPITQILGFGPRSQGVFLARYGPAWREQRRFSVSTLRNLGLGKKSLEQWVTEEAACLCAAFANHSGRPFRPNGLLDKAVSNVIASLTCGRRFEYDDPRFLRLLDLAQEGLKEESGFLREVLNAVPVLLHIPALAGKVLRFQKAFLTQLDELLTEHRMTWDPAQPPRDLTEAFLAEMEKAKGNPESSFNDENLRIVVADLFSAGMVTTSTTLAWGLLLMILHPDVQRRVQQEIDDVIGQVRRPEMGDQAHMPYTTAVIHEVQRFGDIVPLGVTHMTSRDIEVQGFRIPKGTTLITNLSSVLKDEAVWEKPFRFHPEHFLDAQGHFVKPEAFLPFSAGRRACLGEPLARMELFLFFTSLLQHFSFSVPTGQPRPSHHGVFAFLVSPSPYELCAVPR

Data set [5] in a line: Drug metabolism in cynomolgus monkey liver microsomes assessed as formation of 5-hydroxy-5-(4-((6-methoxy-1-methyl-1H-benzo[d]imidazol-2-yl)methoxy)benzyl)thiazolidine-2,4-dione at 20 uM after 2 hrs by radio-HPLC/LC-MS/MS analysis in presence of NADPH-generating system and NADPH-generating system/SAM. The class given is ADME, Macaca fascicularis.
A further data set has as its system Liver microsome. Nature of the data set: Drug metabolism in Sprague-Dawley rat liver microsomes assessed as formation of 5-(4-((6-methoxy-1H-benzo[d]imidazol-2-yl)methoxy)benzyl)thiazolidine-2,4-dione at 20 uM after 2 hrs by radio-HPLC/LC-MS/MS analysis in presence of NADPH-generating system and NADPH-generating system/SAM. The class given is ADME.
The target of data set [6] is T1, Cytochrome P450 3A5. In words: Activity of human CYP3A5 expressed in microsomes isolated from baculovirus infected insect cell assessed as enzyme-mediated 2-hydroxy-3-(4-((6-methoxy-1-methyl-1H-benzo[d]imidazol-2-yl)methoxy)phenyl)propanamide formation at 20 uM after 2 hrs by radio-HPLC/LC-MS/MS analysis in presence of NADPH-generating system and NADPH-generating system/SAM. The class given is ADME. A digest of the protocol: as §1

T1 sequence (P20815 whole entry): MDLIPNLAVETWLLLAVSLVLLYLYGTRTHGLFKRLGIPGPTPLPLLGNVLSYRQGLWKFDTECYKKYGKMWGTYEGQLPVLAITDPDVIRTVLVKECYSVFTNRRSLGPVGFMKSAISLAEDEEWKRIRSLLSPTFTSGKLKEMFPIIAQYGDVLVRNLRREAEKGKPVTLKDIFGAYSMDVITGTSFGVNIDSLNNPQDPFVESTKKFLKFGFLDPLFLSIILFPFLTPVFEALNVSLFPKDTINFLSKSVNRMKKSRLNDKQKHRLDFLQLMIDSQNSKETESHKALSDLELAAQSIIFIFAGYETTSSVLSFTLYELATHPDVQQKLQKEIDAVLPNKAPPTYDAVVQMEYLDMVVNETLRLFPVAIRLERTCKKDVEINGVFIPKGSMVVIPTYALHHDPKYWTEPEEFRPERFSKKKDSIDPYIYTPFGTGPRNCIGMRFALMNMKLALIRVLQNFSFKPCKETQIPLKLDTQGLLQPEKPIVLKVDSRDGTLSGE

Regarding `COc1ccc2nc(COc3ccc(C[14CH]4SC(=O)NC4=O)cc3)n(C)c2c1.Cl` (racemic), the Drug metabolism result is reported as “metabolite_not_detected” on Cytochrome P450 3A5 [1]; “metabolite_detected” in data set [2]; “metabolite_detected” on Cytochrome P450 1A2; “metabolite_not_detected” in [3]; “metabolite_detected” in data set [4]; “metabolite_detected” at Cytochrome P450 2D6. The Drug metabolism entry (in [5]; in the data set on Liver microsome; at Cytochrome P450 3A5 [6]) was “metabolite_detected” each time.
